# Runt-CBFb FRET = inhibitors of human RUNX1 Runt domain binding to CBFb. Cerulean-Runt/Venus-CBFb FRET ratio 530/480, 1 h. inhibition, % at 20 µM. hit rate 0.46% among 220,000. AID 1496;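 active = inhibition over about 50% at 20 µM in the single-dose screen, limit read from the data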;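 note: 0% = DMSO wells and 100% = excess unlabeled CBFb competitor control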
# Target sequence (Q01196 whole entry, looked up, the tested form may be a part): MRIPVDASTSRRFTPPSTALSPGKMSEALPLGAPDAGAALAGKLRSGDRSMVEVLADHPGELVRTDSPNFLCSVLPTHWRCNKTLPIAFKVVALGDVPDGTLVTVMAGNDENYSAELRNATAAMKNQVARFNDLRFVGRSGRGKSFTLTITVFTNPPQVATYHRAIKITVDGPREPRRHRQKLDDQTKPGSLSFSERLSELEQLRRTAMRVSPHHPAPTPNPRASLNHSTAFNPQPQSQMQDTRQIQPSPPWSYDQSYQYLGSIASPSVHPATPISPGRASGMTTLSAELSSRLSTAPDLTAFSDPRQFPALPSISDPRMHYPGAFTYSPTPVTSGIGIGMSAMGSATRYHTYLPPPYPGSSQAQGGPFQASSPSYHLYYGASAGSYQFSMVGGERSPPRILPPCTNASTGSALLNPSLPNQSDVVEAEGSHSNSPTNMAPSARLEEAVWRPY
# Target sequence (Q13951 whole entry, looked up, the tested form may be a part): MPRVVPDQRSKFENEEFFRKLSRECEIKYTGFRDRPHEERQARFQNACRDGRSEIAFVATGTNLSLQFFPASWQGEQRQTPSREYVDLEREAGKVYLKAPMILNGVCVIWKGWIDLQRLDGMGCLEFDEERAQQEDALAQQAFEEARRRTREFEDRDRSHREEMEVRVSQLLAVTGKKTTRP
#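 Doses: 20 µM compound in 1% DMSO | Material: Cerulean-labeled Runt domain protein | Amount: Each fluorescent fusion protein 100 nM | Schedule: Two 1 h room-temperature incubations shielded from light | Measured by: FRET fluorescence | Evaluation: Loss of energy transfer signal | Controls: Unlabeled CBFb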
# Hck Nef HTS = human Hck-Nef kinase inhibition | Recombinant Hck-YEEI plus Nef, Z-Lyte FRET kinase assay | inhibition, % at 20 µM | AID 463187 | hit rate 0.68% among 220,000 | P08631;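 active = Hck-Nef kinase inhibition above about 50%, limit read from the data; inactive = inhibition below that limit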;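 note: 0% = DMSO with Hck plus Nef and 100% = Hck alone without Nef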
# RanGTP-Impb inh = inhibitors of RanGTP-importin-beta interaction, primary screen, biochemical, FRET, CFP-Ran, YFP-importin-beta, homogeneous | hit rate 1.1% among 300,000 | cell-free CFP-Ran/YFP-importin-beta FRET ratio | inhibition, % (test concentration not listed);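 active = more than half of the replicate wells show a fall in the fluorescence ratio signal beyond about 16%, limit read from the data, passing the limit was not always enough; inconclusive = exactly half of the replicate wells pass the set limit; inactive = fewer than half of replicates pass the limit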;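 note: 0% = DMSO wells and 100% = Ran loaded with GDP instead of GTP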
# Runt-SMMHC FRET = blocks binding of human RUNX1 Runt domain to CBFb-SMMHC; Cerulean-Runt/Venus-CBFb-SMMHC FRET ratio 530/480, 1 h; inhibition, % at 20 µM; hit rate 0.74% among 220,000;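 active = mean inhibition across duplicate retests at 20 µM reaching about 50%, limit read from the data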;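 note: 0% = DMSO wells and 100% = wells with excess untagged CBFb-SMMHC; inhibitors lower the FRET ratio by blocking Runt binding to CBFb-SMMHC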
# The depositor's hits bear a star; ? = inconclusive; . = no result shown. This is a sample that favours compounds with a hit; in the whole collection about 1.8% have one here.
SMILES,Runt-CBFb FRET,Hck Nef HTS,RanGTP-Impb inh,Runt-SMMHC FRET
Cc1ccc(-n2c(C)cc(/C=C3\SC(=O)NC3=O)c2C)cc1,.,.,4,.
Cc1ccc(-n2sc3ccccc3c2=O)cc1,-32,-4,-3,52*
COc1cccc2[nH]c3ccccc3c(=O)c12,.,.,127*,.
C=CCNc1cnn(-c2ccc(C)cc2)c(=O)c1Sc1ccc(C)cc1,-4,-3,-1,-1
Cc1ccc(-c2nc3cccnc3s2)cc1NS(=O)(=O)c1cccs1,1,1,0,-3
CCCCn1c(N)c(N(CCOC)C(=O)CSc2nnc(-c3ccncc3)n2CCC)c(=O)[nH]c1=O,.,.,6,.
COc1ccccc1-n1c(-c2ccccc2)c[nH]c1=S,21,6,?,54*
CCOc1ccc2ccccc2c1C1NC(=O)N(C)C(C)=C1C(=O)OCCOC (configuration not stated),.,.,96*,.
C=CCN1C(=O)C2C(C(=O)NC3CCCC3)C3C=CC2(O3)C1C(=O)NC1CCCC1 (configuration not stated),.,.,-4,.
Cc1ncsc1C(=O)Nc1cccc(C(F)(F)F)c1,.,.,5,.
O=C(CSc1nnc(-c2ccc(F)cc2)c2ccccc12)NCC1CCCO1 (configuration not stated),-1,27,9,-3
Cn1c(C(=O)N2CCN(c3ccccc3)CC2)cc2cc(Cl)ccc21,.,.,-3,.
Cc1csc(SCC(=O)O)n1,114*,3,2,9
O=C(NC1CC1)c1ccc(CS(=O)c2ccc(Br)cc2)o1 (configuration not stated),.,.,0,.
Cc1ccc(C)c(S(=O)(=O)Nc2cc3c4c(c2)CCC(=O)N4CCC3)c1,.,.,4,.
Cc1c(C(=O)Oc2ccc(-c3cnc4ccccc4n3)cc2)cccc1[N+](=O)[O-],15,5,2,7
COc1ccc(C(O)P(=O)(OCCC(C)C)c2ccc(N(C)C)cc2)cc1 (configuration not stated),.,.,0,.
Cc1cccc(-n2c(=O)c(C#N)cc3c(=O)n4ccccc4nc32)c1,20,199*,128*,59*
CC1=NOC(=O)/C1=C\c1ccc(-c2cccc(Cl)c2)o1,21,7,3,55*
CCCC(=O)Oc1ccc2c(C)cc(=O)oc2c1,8,77*,?,24
O=c1oc2ccc3ccccc3c2cc1-c1nnc(-c2cccs2)o1,19,0,114*,58*
COc1ccc(-c2cc(Cl)cc3c(=O)c4ccccc4n(C)c23)cc1F,.,.,112*,.
Cc1ncc(CO)c(/C=N/NC(=O)c2cc3c(s2)CCCC3)c1O,32,-80,50*,92*
Cc1nn2c3c(cnc2c1-c1ccc(Cl)cc1)C(=O)CC(c1ccco1)C3 (configuration not stated),-101,.,19*,-186
C=C(C)Cc1c(C)c(C#N)c2[nH]c3ccccc3n2c1=O,.,.,42*,.
SMILES,Runt-CBFb FRET,Hck Nef HTS,RanGTP-Impb inh,Runt-SMMHC FRET
CCCCOc1ccc(/C=N/NC(=O)c2nnn(-c3nonc3N)c2CN2CCCCCC2)cc1,.,.,28*,.
COc1ccc(C2C(C#N)=C(N)Oc3cc(N)ccc32)cc1 (configuration not stated),.,.,77*,.
N=c1c(C(=O)NCCN2CCOCC2)cc2c(=O)n3ccccc3nc2n1Cc1ccc(F)cc1,.,.,127*,.
CCC(C)(C)NC(=O)C(C(C)C)N(CC1CCCO1)C(=O)CNS(=O)(=O)c1ccccc1 (configuration not stated),.,.,3,.
COc1ccccc1NC1=CC(=O)CC(c2ccccc2)C1 (configuration not stated),2,3,55*,6
COc1ccc(S(=O)(=O)N(C)C)cc1NC(=O)c1ccc(OCC(=O)N2CCOCC2)c(OC)c1,.,.,-5,.
CCOC(=O)c1sc(N/N=C/c2cc(Br)c(O)c(OC)c2)nc1C,.,.,27*,.
NC(=O)Cc1nc(-c2ccc(F)cc2)cs1,0,19,-2,-2
O=C(NC1CC1)C1=C[C@@H](c2ccc(Br)cc2)C[C@@H](OCc2ccc(CO)cc2)O1,1,29,0,4
COc1cc(C2CC(=O)Oc3c2c(=O)n(C)c2ccccc32)cc(OC)c1OC (configuration not stated),.,18,1,.
CC1CCCCC1NC(=O)CSc1nnc(COc2ccc(Cl)cc2)o1 (configuration not stated),.,.,-2,.
COc1cc(S(=O)(=O)Nc2cccnc2)ccc1Cl,.,.,-2,.
C=CCOC(=O)c1cc(-c2ccc(/C=C3\C(=O)NC(=O)C(C#N)=C3C)o2)ccc1Cl,18,91*,.,0
COc1ccc2nccc(/C=C/c3ccnc4ccc(OC)cc34)c2c1,0,-59,61*,82*
O=C(Nc1sc2c(c1C(=O)NCc1ccco1)CCCC2)c1ccc2c(c1)OCO2,37,19,?,65*
CC1=C(C(=O)OCC2CCCO2)C(c2ccncc2)C2=C(CC(C)(C)CC2=O)N1 (configuration not stated),42,27,?,86*
COc1ccccc1OCCn1cc(/C=C(\C#N)C(=O)NCc2ccco2)c2ccccc21,0,3,2,-8
Cc1ccccc1NC(=O)CCN1CCc2ccccc2C1,2,18,1,-4
C=CCn1c(CNC(=O)c2ccccc2F)nnc1SCc1nc2ccccc2c(=O)[nH]1,-3,20,-1,0
Cn1c(CNC(=O)CNC(=O)Cc2ccccc2)cc(=O)n(C)c1=O,.,.,1,.
NC(=O)c1ccc(NC(=O)COC(=O)c2c3c(nc4ccccc24)/C(=C\c2cccs2)CCC3)cc1,-21,17,16*,-16
Cc1ccc(S(=O)(=O)c2cc3c(=O)n4cc(C)ccc4nc3n(CC3CCCO3)c2=N)cc1 (configuration not stated),86*,.,.,90*
N#Cc1ccc(OS(=O)(=O)c2ccc(-c3ccon3)s2)cc1,.,.,-1,.
COc1ccc(N2CCN(C(CNC(=O)C3CCCCC3)c3ccco3)CC2)cc1 (configuration not stated),.,.,10,.
Cc1nn(C)cc1S(=O)(=O)N1CCCC(C(=O)O)C1 (configuration not stated),0,16,-4,-2
SMILES,Runt-CBFb FRET,Hck Nef HTS,RanGTP-Impb inh,Runt-SMMHC FRET
Cc1ccc2nc3c(cc(C#N)c(=O)n3CCN3CCOCC3)c(=O)n2c1,146*,.,.,63*
CNC(C)C#Cc1ccc2sc3cccc(OC)c3c(=O)c2c1 (configuration not stated),.,.,38*,.
CCOC(=O)C1=CN(C)C=C(C(=O)OCC)C1c1ccsc1,122*,47,53*,99*
CC1(C)CC(=O)C=C(Nc2cccc(Cl)c2Cl)C1,.,.,2,.
Cc1ccnc(N/C=C(\C#N)c2nc(-c3cccc(Br)c3)cs2)c1,-53,4,56*,-56
O=C(O)c1ccc(Nc2ncnc3scc(-c4ccccc4)c23)cc1,-1,19,1,-2
N#C/C(=C\c1coc2ccccc2c1=O)C(N)=S,32,21,1,19
